Rows were chosen to be rich in hits. Some 0.81% of all compounds tested hit in one or more screens of this group.
zVAD death inh = L929 zVAD cell death inhibition; L929 zVAD necroptosis rescue, ATP luminescence, 24 h; with zVAD 60 µM; viability rescue, % at 10 µM; hit rate 0.38% among 220,000; AID 1377;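 active = activation, scaled between plate controls, above about 75%, limit read from the data; inactive = activation under that limit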;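 also: 0% = zVAD with DMSO and 100% = DMSO alone without zVAD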
SDO1 yeast rescue = sdo1-depleted yeast growth rescue | S. cerevisiae sdo1-depleted JHY4D growth rescue, OD600 30 h; hits give high values; pdr5 snq2 efflux-pump mutant strain | z-score at 10 µM | hit rate 0.21% among 140,000;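 active = z-score above 3 at both the 24 hr and the 30 hr optical density reads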;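 also: z-score against mean and SD of all compound wells on the same plate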
TNAP act hi DEA = increases human TNAP activity under high phosphate acceptor concentration; activation factor at 20 µM; purified TNAP, CDP-star luminescence, 1 M DEA, 30 min; hits give high values; 0 = EDTA background, 1 = DMSO-only activity; 200,000 tested, under 10 active; P05186;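 active = activation factor at least 2 at 20 µM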
Target sequence (P05186 whole entry, looked up): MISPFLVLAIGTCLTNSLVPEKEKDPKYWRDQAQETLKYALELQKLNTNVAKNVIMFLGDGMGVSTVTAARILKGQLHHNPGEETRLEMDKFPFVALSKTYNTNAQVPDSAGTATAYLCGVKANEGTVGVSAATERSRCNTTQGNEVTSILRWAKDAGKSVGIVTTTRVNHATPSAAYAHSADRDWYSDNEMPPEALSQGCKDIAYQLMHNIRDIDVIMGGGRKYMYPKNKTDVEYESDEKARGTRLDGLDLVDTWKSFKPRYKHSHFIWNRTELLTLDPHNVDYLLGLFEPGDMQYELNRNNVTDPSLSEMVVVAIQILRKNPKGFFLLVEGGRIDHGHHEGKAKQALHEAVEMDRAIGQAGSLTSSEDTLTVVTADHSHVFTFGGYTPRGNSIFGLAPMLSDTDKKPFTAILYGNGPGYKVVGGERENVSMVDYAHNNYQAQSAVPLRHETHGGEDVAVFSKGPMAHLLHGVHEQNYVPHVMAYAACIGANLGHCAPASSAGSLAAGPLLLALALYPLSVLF
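Control set: EDTA negative control, DMSO positive control / Assay system: human TNAP / Quantity: TNAP 1/800 final / Evaluation: TNAP activation factor scaled between EDTA and DMSO control wells / Measured by: luminescent substrate turnover signal / Compound dosing: one dose, 20 µM / Times: 30 min enzyme reaction at room temperature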
TNAP inh hi DEA = TNAP (human) inhibition, high acceptor. purified TNAP, CDP-star luminescence, 1 M DEA. inhibition, % at 20 µM. hit rate 0.03% among 200,000;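 active = over 50% inhibition of tissue-nonspecific alkaline phosphatase at 20 µM in the single-dose screen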;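 also: plate controls were DMSO wells for no effect and EDTA-quenched wells as full inhibition for full effect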
TNF necrop inh = blocks TNF-alpha induced death of Jurkat FADD-/- cells | Jurkat FADD-/- TNF necroptosis rescue, ATP luminescence, 24 h; 0 = TNF only, 100 = no-TNF cells | activation (protection from cell death), % at 10 µM | hit rate 0.068% among 220,000 | AID 463075;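 active = activation, meaning protection from cell death, of at least 50% relative to plate controls; inactive = activation below 50%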;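 also: necroptosis triggered by 40 ng/mL TNF-alpha added together with compound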
TNAP inh noacc = blocks human TNAP activity with no phosphate acceptor present; purified TNAP, CDP-star luminescence, 30 min; hit rate 0.26% among 200,000; inhibition, % at 20 µM;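 active = tissue-nonspecific alkaline phosphatase inhibition above about 50% at 20 µM in the single-dose screen, limit read from the data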;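 also: 0% = DMSO negative control and 100% = EDTA positive control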
zVAD death conf = confirmed blocker of zVAD induced death in L929 cells | shares compounds with zVAD death inh | L929 zVAD-induced necroptosis rescue, ATP luminescence, 24 h | activation (protection from necroptosis), % at 10 µM | hit rate 16% among 760 | AID 463117;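 active = mean protection from necroptosis of at least 50% over duplicate tests; inactive = mean protection below 50%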;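 also: 0% = cells with zVAD alone and 100% = vehicle cells without zVAD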
Starred values were filed as active, the others as inactive; i = inactive; nt = not tested or not shown; [ ] = remark or other dose.

SMILES | zVAD death inh | SDO1 yeast rescue | TNAP act hi DEA | TNAP inh hi DEA | TNF necrop inh | TNAP inh noacc | zVAD death conf
O=C1COc2ccc(-c3csc(NCC4CCCO4)n3)cc2N1 (stereo unspecified) | 54 | 0.48 | 1.1 | -7 | -1 | 5 | nt
Cc1cc([N+](=O)[O-])nn1Cn1nc([N+](=O)[O-])cc1C | 1 | nt | 1 | -2 | 1 | -13 | nt
O=C(NCCCn1ccnc1)c1cc(-c2cccc(O)c2)on1 | 1 | nt | nt | nt | -1 | nt | nt
COc1ccc(C(=O)/C=C/c2cn(CC(O)CN3CCOCC3)c3ccccc23)cc1 (stereo unspecified) | 82* | -0.32 | 0.9 | 9 | 7 | 0 | 38
CC(C)C(=O)Nc1cccc(C(=O)Nc2nccs2)c1 | 77* | 0.63 | 1 | -4 | -2 | -8 | 13
Cc1cc(NO)c(C(C)C)cc1N=O | 78* | -0.12 | 1 | 3 | -2 | -11 | 8
O=C(Oc1ccc(Nc2ncnc3ccccc23)cc1)c1cccnc1 | 80* | nt | 1 | -3 | -1 | -15 | 1
O=C(O)c1ccc2c(c1)-c1nc3ccccc3n1C2=O | 1 | 1.2 | 1 | -4 | 1 | -3 | nt
Cc1cc(C)nc(NC2=NCCN2C(=S)Nc2ccc(C)c(C)c2)n1 | 1 | nt | nt | nt | 4 | nt | nt
Cc1sc(NC(=O)CSc2nnc(-c3ccccc3)o2)c(C#N)c1C | 0 | -0.98 | 0.9 | 6 | 0 | -6 | nt
CCOC(=O)c1cnc(-c2ccccc2)nc1N | 0 | -0.03 | 1 | -4 | -1 | -9 | nt
O=C(Nc1ccc(F)cc1)Nc1ccc(N2CCCC2)c(S(=O)(=O)Nc2ccccc2Cl)c1 | 76* | -0.3 | 1 | -2 | 2 | -26 | 72*
COc1ccc(-c2nnc(SCC(=O)NCc3ccco3)o2)cc1 | 10 | -0.12 | 1.1 | -6 | -1 | -2 | nt
COc1ccc(OCC(=O)Nc2ccc3oc(-c4ccncc4)nc3c2)cc1 | 2 | nt | 1.3 | -30 | -2 | i | nt
CCSc1nc2cc(OC)c(OC)cc2c(=O)n1CC | 2 | 1.4 | 1 | -2 | -2 | -6 | nt
COC(=O)c1ccc(/C=N/Nc2nc(C)c(C)s2)cc1 | 80* | nt | nt | nt | 11 | nt | 2
COc1ccccc1NC(=O)c1ccc(-c2nn(C)c(=O)c3ccccc23)cc1 | 78* | nt | 1.1 | -6 | 0 | -10 | 0
Fc1cccc(F)c1/C=N/Nc1ccccn1 | 90* | nt | 1 | -3 | 13 | -13 | 24
O=C(Nc1ccccc1-c1ccccc1)C12CC3CC(CC(C3)C1)C2 | 0 | -0.2 | 1 | -5 | -6 | -10 | nt
O=c1cc(N2CCOCC2)cnn1-c1ccccc1 | 0 | 0.55 | 1 | -3 | 1 | -9 | nt
COC(=O)CSc1nnnn1-c1ccccc1 | 0 | -0.2 | 1 | -2 | -3 | -9 | nt
COc1ccc(N2CCN(C(=O)CSc3nnc(-c4ccco4)n3C)CC2)cc1 | 2 | nt | 1 | 1 | 2 | -7 | nt
COc1ccc(Br)cc1C(=O)Nc1ccc(C(=O)O)cc1 | -1 | nt | 1.1 | -7 | 0 | -14 | nt
Cc1ccccc1Sc1c(C#N)c(-c2ccccc2)nn1C | 0 | -1.1 | 1 | -1 | -4 | -3 | nt
CCCN1C(=O)/C(=C/c2ccc3c(c2)OCO3)NC1=S | 87* | nt | 1 | 5 | 46 | 7 | 90*
SMILES | zVAD death inh | SDO1 yeast rescue | TNAP act hi DEA | TNAP inh hi DEA | TNF necrop inh | TNAP inh noacc | zVAD death conf
C=CCN1C(=O)SC(Cc2cccc(OC)c2O)C1=O (stereo unspecified) | 1 | nt | 1 | 0 | 5 | -18 | nt
CN1CCN(c2ccc(NC(=O)c3ccc(C#N)cc3F)cc2Cl)CC1 | 3 | nt | 1 | -4 | 4 | -3 | nt
Fc1cccc(Cl)c1/C=N/Nc1ccccn1 | 83* | nt | 1 | -2 | 16 | 0 | 1
COC(=O)C1C(=O)OC(C)(C)C1C(C)C(=O)c1ccc(C)cc1C (stereo unspecified) | 0 | nt | 1 | -2 | -1 | -2 | nt
Cc1[nH][nH]c(=O)c1C(c1ccccc1[N+](=O)[O-])C(C#N)C#N (stereo unspecified) | 1 | nt | 0.9 | 8 | -1 | -1 | nt
Oc1ccc(C=NC2CCCCC2)cc1 | 0 | nt | nt | nt | 1 | nt | nt
NC(=O)NOCc1ccc(Cl)cc1Cl | 84* | nt | 1 | -1 | 2 | -12 | 26
CCOc1ccc(CN2C(=O)CC(=O)N(S(=O)(=O)c3ccc(OCC)cc3)C2=O)cc1 | 0 | nt | nt | nt | 4 | nt | nt
CC(=O)c1cnc2cc(-c3ccccc3)nn2c1C | 82* | -0.07 | 1 | -1 | -1 | -10 | 2
Fc1cccc(/C=N/Nc2ccccn2)c1 | 76* | nt | 1.1 | -8 | 20 | 5 | 1
COc1ccc(CCc2cc(OC)cc(=O)o2)cc1 | 1 | nt | nt | nt | 0 | nt | nt
O=C(Nc1ccc(S(=O)(=O)Nc2nccs2)cc1)c1ccc(N2C(=O)c3ccccc3C2=O)cc1 | -1 | nt | 1.1 | -9 | 0 | 4 | nt
CCc1c(C)[nH]c(C(=O)OCc2ccccc2)c1C | 86* | nt | 1 | 3 | 1 | -3 | 8
c1ccc2c3c([nH]c2c1)-c1[nH]ncc1CC3 | 91* | -0.37 | 1 | -3 | 95* | 3 | 93*
O=C(Nc1nccs1)c1ccc(-c2ccc(F)cc2)o1 | 83* | nt | 1 | 1 | 5 | -7 | 1
CC1=CCC(C(=O)O)C(C(=O)Nc2ccc(-c3nc4ccc(C)cc4s3)cc2)C1 (stereo unspecified) | -1 | nt | nt | nt | 1 | nt | nt
O=C(CSc1ncn(-c2ccccc2)n1)Nc1nncs1 | 1 | nt | 1 | -4 | 0 | -7 | nt
C(=N\Nc1ccccn1)/c1ccc2c(c1)OCCO2 | 83* | nt | 1 | 1 | 19 | -2 | 2
Cc1cc(O)c(C(C)C)cc1N=Nc1ccccc1C(=O)O | 2 | nt | nt | nt | -4 | nt | nt
CN=C1S/C(=C\c2cc(C)n(-c3ccccc3F)c2C)C(=O)N1C | 78* | -0.8 | 1 | 1 | -13 | 1 | 6
Cc1ccc(Nc2nc(OC(C(F)(F)F)C(F)(F)F)nc(N3CCOCC3)n2)cc1 | 88* | 1.4 | 1 | -3 | 3 | -6 | 2
Cc1ccc(C(=O)CCC(=O)N2CCN(C(=O)c3ccco3)CC2)cc1 | 76* | nt | 1.1 | -8 | -1 | 2 | 8
CC(=O)Nc1ccc(N=Cc2ccc[nH]2)cc1 | 1 | 0.42 | 1 | 4 | 0 | -6 | nt

Screening results: PubChem BioAssay, several laboratories
